ChEMBL document CHEMBL4680175, “Sulfonamide-based ring-fused analogues for CAN508 as novel carbonic anhydrase inhibitors endowed with antitumor activity: Design, synthesis, and in vitro biological evaluation” (Eur J Med Chem, 2020)
Activity calls are given as the source filed them. No cut-off for these calls is given here.

Key:
TK-10 = assay: Antitumor activity against human TK-10 cells assessed as cell growth inhibition at 10 uM incubated for 48 hrs by sulforhodamine B assay; format: functional; settings: read-out: GI
Outline: (§1)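 NCI one-dose screen: 57-cell-line panel exposed at 10 μM for 48 h, Drug Evaluation Branch protocol. Growth and viability read by sulforhodamine B; data given as percent growth inhibition from the mean-graph of percent growth of treated cells.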

SNB-75 = assay: Antitumor activity against human SNB-75 cells assessed as cell growth inhibition at 10 uM incubated for 48 hrs by sulforhodamine B assay; format: functional; settings: read-out: GI; outline: as §1
IGROV-1 = assay: Antitumor activity against human IGROV1 cells assessed as cell growth inhibition at 10 uM incubated for 48 hrs by sulforhodamine B assay; format: functional; settings: read-out: GI
Outline: (§2)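 NCI Drug Evaluation Branch protocol: primary single-dose screen at 10 μM across a 57-line human cancer panel. Drug exposure is 48 h. Cell growth and viability are read by sulforhodamine B assay. Data are given as a mean graph of percent growth of treated cells and reported as percentage growth inhibition (GI%).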

NCI-H460 = assay: Antitumor activity against human NCI-H460 cells assessed as cell growth inhibition at 10 uM incubated for 48 hrs by sulforhodamine B assay; format: functional; settings: read-out: GI; outline: as §2
Carbonic anhydrase 12 = Carbonic anhydrase 12 (Homo sapiens, UniProt O43570); assay: Inhibition of recombinant human carbonic anhydrase 12 preincubated with enzyme for 15 mins by phenol red dye based stopped flow CO2 hydrase assay
Chain of Carbonic anhydrase 12 (O43570 whole entry): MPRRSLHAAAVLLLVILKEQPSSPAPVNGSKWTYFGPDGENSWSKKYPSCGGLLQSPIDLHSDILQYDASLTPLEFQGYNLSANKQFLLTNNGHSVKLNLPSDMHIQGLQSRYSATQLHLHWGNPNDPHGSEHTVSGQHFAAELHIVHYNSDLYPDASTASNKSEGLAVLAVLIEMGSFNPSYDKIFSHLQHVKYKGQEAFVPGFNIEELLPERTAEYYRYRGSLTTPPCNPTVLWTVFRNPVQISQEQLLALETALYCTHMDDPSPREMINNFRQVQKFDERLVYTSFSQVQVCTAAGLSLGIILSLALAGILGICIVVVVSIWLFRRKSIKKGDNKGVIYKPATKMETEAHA

CAKI-1 = assay: Antitumor activity against human CAKI-1 cells assessed as cell growth inhibition at 10 uM incubated for 48 hrs by sulforhodamine B assay; format: functional; settings: read-out: GI; outline: as §2
UO-31 = assay: Antitumor activity against human UO-31 cells assessed as cell growth inhibition at 10 uM incubated for 48 hrs by sulforhodamine B assay; format: functional; settings: read-out: GI; outline: as §1
Carbonic anhydrase 2 = Carbonic anhydrase 2 (Homo sapiens, UniProt P00918); assay: Inhibition of recombinant human carbonic anhydrase 2 preincubated with enzyme for 15 mins by phenol red dye based stopped flow CO2 hydrase assay
Hs-578T = assay: Antitumor activity against human HS 578T cells assessed as cell growth inhibition at 10 uM incubated for 48 hrs by sulforhodamine B assay; format: functional; settings: read-out: GI; outline: as §2
LOX IMVI = assay: Antitumor activity against human LOX IMVI cells assessed as cell growth inhibition at 10 uM incubated for 48 hrs by sulforhodamine B assay; format: functional; settings: read-out: GI; outline: as §2
CDK9/cyclin T1 = CDK9/cyclin T1 (Homo sapiens, UniProt P50750); assay: Inhibition of human full-length N-terminal GST/His6-tagged CDK9 (1 to 372 residues)/His6-tagged Cyclin-T1 (1 to 726 residues) expressed in sf9 cells using (YSPTSPS)2KK peptide as substrate in presence of [gamma33P]ATP
Chain of CDK9/cyclin T1 (O60563 whole entry, the tested form may be a part): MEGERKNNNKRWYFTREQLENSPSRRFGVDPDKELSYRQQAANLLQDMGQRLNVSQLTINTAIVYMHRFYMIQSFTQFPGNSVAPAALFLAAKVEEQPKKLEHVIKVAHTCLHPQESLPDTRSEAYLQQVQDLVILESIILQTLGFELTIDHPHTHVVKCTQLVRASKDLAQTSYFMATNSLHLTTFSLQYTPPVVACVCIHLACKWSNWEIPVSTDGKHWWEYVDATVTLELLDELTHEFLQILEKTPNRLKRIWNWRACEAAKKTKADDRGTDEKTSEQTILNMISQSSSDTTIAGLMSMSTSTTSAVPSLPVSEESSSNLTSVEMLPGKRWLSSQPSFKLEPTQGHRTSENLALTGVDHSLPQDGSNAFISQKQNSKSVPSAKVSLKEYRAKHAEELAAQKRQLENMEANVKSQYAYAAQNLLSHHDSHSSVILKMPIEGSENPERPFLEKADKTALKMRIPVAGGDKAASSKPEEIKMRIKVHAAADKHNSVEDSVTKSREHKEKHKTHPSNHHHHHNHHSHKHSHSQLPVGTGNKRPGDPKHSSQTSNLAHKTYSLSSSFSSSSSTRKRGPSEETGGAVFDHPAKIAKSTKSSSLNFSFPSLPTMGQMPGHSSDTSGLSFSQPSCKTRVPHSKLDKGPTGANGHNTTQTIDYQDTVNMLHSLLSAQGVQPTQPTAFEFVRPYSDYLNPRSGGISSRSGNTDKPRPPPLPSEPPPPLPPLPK
Chain of CDK9/cyclin T1 (P50750 whole entry, the tested form may be a part): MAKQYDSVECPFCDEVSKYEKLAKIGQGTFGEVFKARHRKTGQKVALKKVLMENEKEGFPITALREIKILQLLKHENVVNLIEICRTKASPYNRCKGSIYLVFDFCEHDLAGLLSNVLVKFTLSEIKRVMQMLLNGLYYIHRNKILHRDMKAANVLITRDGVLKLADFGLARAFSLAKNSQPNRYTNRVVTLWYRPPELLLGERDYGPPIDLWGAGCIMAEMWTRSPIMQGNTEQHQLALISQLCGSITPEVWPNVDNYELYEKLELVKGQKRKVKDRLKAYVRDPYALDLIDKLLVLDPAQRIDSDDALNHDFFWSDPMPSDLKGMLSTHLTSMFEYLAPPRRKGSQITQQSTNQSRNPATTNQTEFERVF

M14 = assay: Antitumor activity against human M14 cells assessed as cell growth inhibition at 10 uM incubated for 48 hrs by sulforhodamine B assay; format: functional; settings: read-out: GI; outline: as §2
ACHN = assay: Antitumor activity against human ACHN cells assessed as cell growth inhibition at 10 uM incubated for 48 hrs by sulforhodamine B assay; format: functional; settings: read-out: GI; outline: as §2
SK-OV-3 = assay: Antitumor activity against human SK-OV-3 cells assessed as cell growth inhibition at 10 uM incubated for 48 hrs by sulforhodamine B assay; format: functional; settings: read-out: GI; outline: as §2
BT-549 = assay: Antitumor activity against human BT-549 cells assessed as cell growth inhibition at 10 uM incubated for 48 hrs by sulforhodamine B assay; format: functional; settings: read-out: GI; outline: as §2
Carbonic anhydrase 1 = Carbonic anhydrase 1 (Homo sapiens, UniProt P00915); assay: Inhibition of recombinant human carbonic anhydrase 1 preincubated with enzyme for 15 mins by phenol red dye based stopped flow CO2 hydrase assay
Chain of Carbonic anhydrase 1 (P00915 whole entry): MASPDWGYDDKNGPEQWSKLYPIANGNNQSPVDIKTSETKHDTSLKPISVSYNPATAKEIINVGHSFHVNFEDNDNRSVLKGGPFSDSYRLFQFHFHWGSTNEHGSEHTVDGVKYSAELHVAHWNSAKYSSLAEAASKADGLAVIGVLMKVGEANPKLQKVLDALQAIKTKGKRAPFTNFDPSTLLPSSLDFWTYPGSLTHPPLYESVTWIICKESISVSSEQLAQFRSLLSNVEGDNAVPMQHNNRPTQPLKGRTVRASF

SR = assay: Antitumor activity against human SR cells assessed as cell growth inhibition at 10 uM incubated for 48 hrs by sulforhodamine B assay; format: functional; settings: read-out: GI; outline: as §1
NCI-H322M = assay: Antitumor activity against human NCI-H322M cells assessed as cell growth inhibition at 10 uM incubated for 48 hrs by sulforhodamine B assay; format: functional; settings: read-out: GI; outline: as §2
[1] = molecular target: Cyclin-dependent kinase 2/cyclin E1 (Homo sapiens, UniProt P24941); assay: Inhibition of CDK2/cyclin E (unknown origin) expressed in baculovirus infected Sf21 insect cells using histone H1 as substrate in presence of [gamma33P]ATP
NCI-H522 = assay: Antitumor activity against human NCI-H522 cells assessed as cell growth inhibition at 10 uM incubated for 48 hrs by sulforhodamine B assay; format: functional; settings: read-out: GI; outline: as §2
NCI/ADR-RES = assay: Antitumor activity against human NCI/ADR-RES cells assessed as cell growth inhibition at 10 uM incubated for 48 hrs by sulforhodamine B assay; format: functional, cell-based; outline: as §2
Carbonic anhydrase 9 = Carbonic anhydrase 9 (Homo sapiens, UniProt Q16790); assay: Inhibition of recombinant human carbonic anhydrase 9 preincubated with enzyme for 15 mins by phenol red dye based stopped flow CO2 hydrase assay
RXF 393 = assay: Antitumor activity against human RXF 393 cells assessed as cell growth inhibition at 10 uM incubated for 48 hrs by sulforhodamine B assay; format: functional; settings: read-out: GI; outline: as §2
786-0 = assay: Antitumor activity against human 786-0 cells assessed as cell growth inhibition at 10 uM incubated for 48 hrs by sulforhodamine B assay; format: functional; settings: read-out: GI; outline: as §2
A498 = assay: Antitumor activity against human A498 cells assessed as cell growth inhibition at 10 uM incubated for 48 hrs by sulforhodamine B assay; format: functional; settings: read-out: GI; outline: as §2
RPMI-8226 = assay: Antitumor activity against human RPMI8226 cells assessed as cell growth inhibition at 10 uM incubated for 48 hrs by sulforhodamine B assay; format: functional; settings: read-out: GI; outline: as §2
MDA-MB-231 = assay: Antitumor activity against human MDA-MB-231/ATCC cells assessed as cell growth inhibition at 10 uM incubated for 48 hrs by sulforhodamine B assay; format: functional; settings: read-out: GI; outline: as §2
SK-MEL-2 = assay: Antitumor activity against human SK-MEL-2 cells assessed as cell growth inhibition at 10 uM incubated for 48 hrs by sulforhodamine B assay; format: functional; settings: read-out: GI; outline: as §2
UACC-62 = assay: Antitumor activity against human UACC-62 cells assessed as cell growth inhibition at 10 uM incubated for 48 hrs by sulforhodamine B assay; format: functional; settings: read-out: GI; outline: as §1
SN12C = assay: Antitumor activity against human SN12C cells assessed as cell growth inhibition at 10 uM incubated for 48 hrs by sulforhodamine B assay; format: functional; settings: read-out: GI; outline: as §2
HOP-92 = assay: Antitumor activity against human HOP92 cells assessed as cell growth inhibition at 10 uM incubated for 48 hrs by sulforhodamine B assay; format: functional; settings: read-out: GI; outline: as §2
SF-268 = assay: Antitumor activity against human SF268 cells assessed as cell growth inhibition at 10 uM incubated for 48 hrs by sulforhodamine B assay; format: functional; settings: read-out: GI; outline: as §2
SK-MEL-5 = assay: Antitumor activity against human SK-MEL-5 cells assessed as cell growth inhibition at 10 uM incubated for 48 hrs by sulforhodamine B assay; format: functional; settings: read-out: GI; outline: as §2
CCRF-CEM = assay: Antitumor activity against human CCRF-CEM cells assessed as cell growth inhibition at 10 uM incubated for 48 hrs by sulforhodamine B assay; format: functional; settings: read-out: GI; outline: as §2
SW-620 = assay: Antitumor activity against human SW620 cells assessed as cell growth inhibition at 10 uM incubated for 48 hrs by sulforhodamine B assay; format: functional; settings: read-out: GI; outline: as §1
MDA-MB-435 = assay: Antitumor activity against human MDA-MB-435 cells assessed as cell growth inhibition at 10 uM incubated for 48 hrs by sulforhodamine B assay; format: functional; settings: read-out: GI; outline: as §2
DU-145 = assay: Antitumor activity against human DU-145 cells assessed as cell growth inhibition at 10 uM incubated for 48 hrs by sulforhodamine B assay; format: functional; settings: read-out: GI; outline: as §2
U-251 = assay: Antitumor activity against human U251 cells assessed as cell growth inhibition at 10 uM incubated for 48 hrs by sulforhodamine B assay; format: functional; settings: read-out: GI; outline: as §1
OVCAR-3 = assay: Antitumor activity against human OVCAR-3 cells assessed as cell growth inhibition at 10 uM incubated for 48 hrs by sulforhodamine B assay; format: functional; settings: read-out: GI; outline: as §2
KM12 = assay: Antitumor activity against human KM12 cells assessed as cell growth inhibition at 10 uM incubated for 48 hrs by sulforhodamine B assay; format: functional; settings: read-out: GI; outline: as §2
Malme-3M = assay: Antitumor activity against human MALME-3M cells assessed as cell growth inhibition at 10 uM incubated for 48 hrs by sulforhodamine B assay; format: functional; settings: read-out: GI; outline: as §2
OVCAR-8 = assay: Antitumor activity against human OVCAR-8 cells assessed as cell growth inhibition at 10 uM incubated for 48 hrs by sulforhodamine B assay; format: functional; settings: read-out: GI; outline: as §2
T47D = assay: Antitumor activity against human T-47D cells assessed as cell growth inhibition at 10 uM incubated for 48 hrs by sulforhodamine B assay; format: functional; settings: read-out: GI; outline: as §1
HCT-116 = assay: Antitumor activity against human HCT116 cells assessed as cell growth inhibition at 10 uM incubated for 48 hrs by sulforhodamine B assay; format: functional; settings: read-out: GI; outline: as §2
HCT-15 = assay: Antitumor activity against human HCT15 cells assessed as cell growth inhibition at 10 uM incubated for 48 hrs by sulforhodamine B assay; format: functional; settings: read-out: GI; outline: as §2
SF-539 = assay: Antitumor activity against human SF539 cells assessed as cell growth inhibition at 10 uM incubated for 48 hrs by sulforhodamine B assay; format: functional; settings: read-out: GI; outline: as §2

Nc1nn2cc(-c3ccc(Cl)cc3)[nH]c2c1/N=N/c1ccc(S(N)(=O)=O)cc1
inhibition of growth at 10 µM (TK-10): 27%
inhibition of growth at 10 µM (SNB-75): 23%
inhibition of growth at 10 µM (IGROV-1): 21%
inhibition of growth at 10 µM (NCI-H460): 25%
Ki (Carbonic anhydrase 12): 36.5 nM
inhibition of growth at 10 µM (CAKI-1): 35%
inhibition of growth at 10 µM (UO-31): 22%
Ki (Carbonic anhydrase 2): 22.1 nM
inhibition of growth at 10 µM (Hs-578T): 21%
inhibition of growth at 10 µM (LOX IMVI): 21%
IC50 (CDK9/cyclin T1): > 12500 nM
inhibition of growth at 10 µM (M14): 21%
inhibition of growth at 10 µM (ACHN): 29%
inhibition of growth at 10 µM (SK-OV-3): 21%
inhibition of growth at 10 µM (BT-549): 34%
Ki (Carbonic anhydrase 1): 651 nM
inhibition of growth at 10 µM (SR): 28%
inhibition of growth at 10 µM (NCI-H322M): 25%
IC50 [1]: > 12500 nM
inhibition of growth at 10 µM (NCI-H522): 30%
Activity (NCI/ADR-RES): inactive
Ki (Carbonic anhydrase 9): 16.6 nM
inhibition of growth at 10 µM (RXF 393): 29%
inhibition of growth at 10 µM (786-0): 28%
inhibition of growth at 10 µM (A498): 65%

Nc1nn2cc(-c3ccc(F)cc3)[nH]c2c1/N=N/c1ccc(S(N)(=O)=O)cc1
inhibition of growth at 10 µM (RPMI-8226): 27%
inhibition of growth at 10 µM (MDA-MB-231): 25%
inhibition of growth at 10 µM (SK-MEL-2): 30%
inhibition of growth at 10 µM (SNB-75): 44%
inhibition of growth at 10 µM (IGROV-1): 38%
inhibition of growth at 10 µM (NCI-H460): 41%
inhibition of growth at 10 µM (UACC-62): 29%
Ki (Carbonic anhydrase 12): 18.6 nM
inhibition of growth at 10 µM (CAKI-1): 53%
inhibition of growth at 10 µM (SN12C): 31%
inhibition of growth at 10 µM (UO-31): 42%
Ki (Carbonic anhydrase 2): 33.8 nM
inhibition of growth at 10 µM (Hs-578T): 33%
inhibition of growth at 10 µM (LOX IMVI): 36%
IC50 (CDK9/cyclin T1): > 12500 nM
inhibition of growth at 10 µM (M14): 35%
inhibition of growth at 10 µM (HOP-92): 25%
inhibition of growth at 10 µM (SF-268): 23%
inhibition of growth at 10 µM (SK-MEL-5): 23%
inhibition of growth at 10 µM (ACHN): 48%
inhibition of growth at 10 µM (CCRF-CEM): 33%
inhibition of growth at 10 µM (SW-620): 23%
inhibition of growth at 10 µM (MDA-MB-435): 22%
inhibition of growth at 10 µM (SK-OV-3): 26%
inhibition of growth at 10 µM (BT-549): 26%
inhibition of growth at 10 µM (DU-145): 30%
Ki (Carbonic anhydrase 1): 769 nM
inhibition of growth at 10 µM (U-251): 24%
inhibition of growth at 10 µM (OVCAR-3): 21%
inhibition of growth at 10 µM (SR): 33%
inhibition of growth at 10 µM (NCI-H322M): 58%
IC50 [1]: > 12500 nM
inhibition of growth at 10 µM (KM12): 27%
inhibition of growth at 10 µM (Malme-3M): 42%
inhibition of growth at 10 µM (NCI-H522): 45%
inhibition of growth at 10 µM (OVCAR-8): 21%
inhibition of growth at 10 µM (T47D): 22%
Activity (NCI/ADR-RES): inactive
Ki (Carbonic anhydrase 9): 28.4 nM
inhibition of growth at 10 µM (HCT-116): 37%
inhibition of growth at 10 µM (RXF 393): 40%
inhibition of growth at 10 µM (786-0): 32%
inhibition of growth at 10 µM (HCT-15): 40%
inhibition of growth at 10 µM (SF-539): 27%
inhibition of growth at 10 µM (A498): 60%
